According to ChEMBL document CHEMBL2057162, “Synthesis and antitumor efficacy of a β-glucuronidase-responsive albumin-binding prodrug of doxorubicin” (J Med Chem, 2012):
pIC50: −log10 of the molar value.

What was measured:
[1] = Antiproliferative activity against human NCI-H290 cells after 48 hrs by XTT assay; assay type: functional, cell-based; conditions: NCI-H290, 48 h
Summary of the method: (§1)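 Human H290, MDA-MB-231 and U87-MG and murine LLC tumour cell lines treated 48 h, with or without β-glucuronidase in the culture medium. IC50 derived from cell viability assays; highest tested dose 2 μM.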

MDA-MB-231 = assay: Antiproliferative activity against human MDA-MB-231 cells after 48 hrs by XTT assay; assay type: functional, cell-based; conditions: MDA-MB-231, 48 h
Summary of the method: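 Human MDA-MB-231 tumour cells were exposed to drug for 48 h, with or without β-glucuronidase added to the culture medium. Viability read-out gave IC50 in nM. Highest prodrug concentration tested was 2 μM.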

[2] = Antiproliferative activity against human U87MG cells after 48 hrs by XTT assay; assay type: functional, cell-based, U-87MG ATCC; conditions: U-87 MG; summary of the method: as §1
[3] = system: Lewis lung carcinoma cell line; assay: Antiproliferative activity against mouse LLC cells after 48 hrs by XTT assay; assay type: functional, cell-based; summary of the method: as §1
Mus musculus [4] = assay: Toxicity in C57BL/6 mouse xenografted with mouse LLC cells assessed as change in body weight at 13.7 umol/kg, iv administered on day 4 and day 11 after tumor transplantation measured on day 17; assay type: organism-based; conditions: in vivo
Summary of the method: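 Subcutaneous murine LLC-bearing mice given two iv doses on days 4 and 11 after transplantation: 2 × 13.7 μmol/kg doxorubicin or 2 × 43.6 μmol/kg prodrug. Body weight change (%) and mortality recorded, 8 mice per group.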

[5] = system: Lewis lung carcinoma cell line; assay: Antitumor activity against mouse LLC cells xenografted in C57BL/6 mouse assessed as decrease in tumor volume at 13.7 umol/kg, iv administered on day 4 and day 11 after tumor transplantation measured on day 17; assay type: functional
Summary of the method: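 Murine LLC tumours grown subcutaneously in mice. Two iv injections on days 4 and 11 after transplantation: doxorubicin 2 × 13.7 μmol/kg, glucuronide prodrugs 2 × 43.6 μmol/kg. T/C = mean relative tumour volume of treated group / mean relative tumour volume of control group. Minimal T/C reported with the day it was reached; 8 mice per group.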

Mus musculus [6] = assay: Nephrotoxicity in C57BL/6 mouse xenografted with mouse LLC cells at 13.7 umol/kg, iv administered on day 4 and day 11 after tumor transplantation measured on day 17 by hematoxylin eosin staining method; assay type: toxicity, organism-based; conditions: in vivo
Summary of the method: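 Kidneys from LLC-bearing mice dosed iv on days 4 and 11 were sectioned and stained with hematoxylin eosin. Renal tissue examined microscopically alongside untreated controls.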

pIC50 (MDA-MB-231): 6.47
pIC50 [3]: 6.68
Structure (SMILES): COc1cccc2c1C(=O)c1c(O)c3c(c(O)c1C2=O)C[C@@](O)(C(=O)CO)C[C@@H]3O[C@H]1C[C@H](N)[C@H](O)[C@H](C)O1 [DOXORUBICIN]
pIC50 [1]: 6.49
pIC50 [2]: 6.10
Activity (Mus musculus [4]): -21%
T/C [5]: 31%
Activity (Mus musculus [6]): Toxic
